In data set [1] the test system is PTZ-induced convulsions. Nature of the data set: PTZ-induced convulsions in mice. It is filed as in vivo. The following applies: for average duration of seizure / latency time / seizure score / mortality: 5 mg/kg i.p., PTZ 70 mg/kg i.p., n = 10; for average duration of seizure / latency time / seizure score: mean ± SEM. Put shortly:
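Overnight-fasted albino mice (n = 10 per group) received test compound at 5 mg/kg i.p., suspended in carboxymethylcellulose and sonicated. Controls were vehicle, PTZ alone and lamotrigine (dose-finding at 1–5 mg/kg). Clonic seizures were induced with PTZ 70 mg/kg i.p. Recorded: latency, convulsion duration, number of convulsions, protection, and a 0–6 seizure score (6 = death). Mean ± SEM; one-way ANOVA with Dunnett's test versus the PTZ group.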

Data set [2] has as its system motor coordination on rotating rod. Nature of the data set: Neurotoxicity / minimal motor impairment, rotating rod. It is filed as in vivo. Conditions: rod observed 5 min, mean ± SEM, 10 mice. Summed up: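 White albino mice of either sex, 8–10 weeks, 25–35 g, were trained on a rotating rod (2.5 cm diameter, 25 cm high). After i.p. dosing (10, 30 or 50 mg/kg), motor coordination was scored over 5 min at 30 min and 4 h. Neurotoxicity meant failure to stay on the rod for 1 min. 10 mice per group; mean ± SEM.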

The test system of data set [3] is MCF-7 cell line. In words: MTT cytotoxicity assay in MCF-7 cells. Conditions: 48 h, MTT; for IC50 ± SD: MCF-7, 1–30 μM; for % inhibition/stimulation: conc. 30 μM. The format is cell-based, human. Summed up:
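MCF-7 cells grown in Eagle's MEM with 10% FBS, 1% penicillin/streptomycin, 0.1 mM non-essential amino acids, 10 μg/mL insulin and 1 mM sodium pyruvate at 37 °C, 5% CO2. Trypsin/EDTA-harvested cells were seeded at 6 × 10^4 cells/mL and incubated overnight. Test compound (1–30 μM, or a fixed 30 μM screen against doxorubicin) was applied for 48 h. MTT 0.5 mg/mL for 4 h, DMSO, A570; % inhibition and IC50.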
In general terms: Tetrazolium dyes change colour on reduction, which living cells bring about.

As to “(1E,2Z)-N-[6-(2,3-Dichlorophenyl)-5-{(E)-[(2E)-3-phenylprop-2-en-1-ylidene]amino}-1,2,4-triazin-3-yl]prop-2-en-1-imine Dibutyl Tin Dichloride Coordinate Complex of L1 [7a]”, in data set [1], the “average duration of seizure” value came out at 110 ± 14.1 s, the latency time was found to be 220.0 ± 72.7 s, the seizure score stood at 12.0 ± 1.2 counts and the mortality is 0.0 counts. The “enhancement of latency time of PTZ-induced seizures compared with the standard LTG drug” value in data set [1] (5 mg/kg, vs LTG) was found to be 4%. In addition, the “time on Rod” value in data set [2] (dose 10 mg/kg i.p.) was 155.0 ± 97.5 s. Besides, the “time on Rod” value in data set [2] (dose 30 mg/kg i.p.) is 130.6 ± 92.4 s. For the same substance, the “time on Rod” value in data set [2] (dose 50 mg/kg i.p.) turned out to be 100.4 ± 87.7 s. For the same substance, in data set [3], the “IC50 ± SD” value is “inactive” and the “% inhibition/stimulation” value amounted to 0.00%.
As for “(1E,2Z)-N-[6-(2,3-Dichlorophenyl)-5-{(E)-[(2E)-3-phenylprop-2-en-1-ylidene]amino}-1,2,4-triazin-3-yl]prop-2-en-1-imine Silver Nitrate Coordinate Complex [6a]”, in data set [1], the “average duration of seizure” value was determined as 105 ± 7.1 s, the latency time was 180.0 ± 75.9 s, the seizure score stood at 11.0 ± 2.3 counts and the mortality worked out at 1 counts. Moreover, the “protection against PTZ-induced convulsions” value in data set [1] (dose of 5 mg/kg) amounted to 90%. The “time on Rod” value in data set [2] (dose 10 mg/kg i.p.) is 141.7 ± 102.5 s. In data set [2] (dose 30 mg/kg i.p.), the “time on Rod” value was 120.0 ± 98.7 s. The “time on Rod” value in data set [2] (dose 50 mg/kg i.p.) was found to be 75.8 ± 20.3 s. In data set [3], the “IC50 ± SD” value is “inactive” and the “% inhibition/stimulation” value is 0.00%.
Consider “(1E,2Z)-N-[6-(2,3-Dichlorophenyl)-5-{(E)-[(2E)-3-phenylprop-2-en-1-ylidene]amino}-1,2,4-triazin-3-yl]prop-2-en-1-imine Zinc Chloride Coordinate Complex [4a]”, for which, in data set [1], the “average duration of seizure” value stood at 86.5 ± 5.0 s, the latency time came out at 145.0 ± 23.4 s, the seizure score turned out to be 15.0 ± 4.9 counts and the mortality is recorded as 0.0 counts. Further, the “time on Rod” value in data set [2] (dose 10 mg/kg i.p.) was 66.7 ± 15.1 s. Besides, the “time on Rod” value in data set [2] (dose 30 mg/kg i.p.) is 45.4 ± 10.3 s. Besides, the “time on Rod” value in data set [2] (dose 50 mg/kg i.p.) was 30.6 ± 4.2 s. Further, in data set [3], the “IC50 ± SD” value was “inactive” and the “% inhibition/stimulation” value turned out to be 0.00%.

The record behind these values is PMC7992179 (ACS Omega, 2021).
